In ChEMBL document CHEMBL1153293, “Discovery and optimization of piperidyl benzamide derivatives as a novel class of 11beta-HSD1 inhibitors” (Bioorg Med Chem Lett, 2009):

Columns and labels:
[1] = target: T1, Nuclear receptor subfamily 1 group I member 2 (Homo sapiens, UniProt O75469); assay: Activity at human PXR receptor transfected in human HepG2 cells assessed as receptor activation at 2 uM by luciferase based reporter gene assay relative to rifampin; assay type: cell-based; details: hepg2, 2 µM
T1 sequence (O75469 whole entry): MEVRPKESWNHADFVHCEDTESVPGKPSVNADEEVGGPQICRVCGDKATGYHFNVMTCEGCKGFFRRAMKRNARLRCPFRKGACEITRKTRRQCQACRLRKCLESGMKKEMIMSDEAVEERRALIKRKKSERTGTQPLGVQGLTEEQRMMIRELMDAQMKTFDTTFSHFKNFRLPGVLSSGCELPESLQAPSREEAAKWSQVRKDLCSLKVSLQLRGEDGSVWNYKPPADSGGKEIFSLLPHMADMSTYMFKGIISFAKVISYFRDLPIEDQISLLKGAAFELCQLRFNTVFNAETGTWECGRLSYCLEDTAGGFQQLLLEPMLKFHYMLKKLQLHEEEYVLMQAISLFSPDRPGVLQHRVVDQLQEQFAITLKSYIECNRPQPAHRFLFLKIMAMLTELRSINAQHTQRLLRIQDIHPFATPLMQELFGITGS
Summary of the method: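 HepG2 cells transfected with human PXR cDNA and a luciferase reporter construct driven by the CYP3A4 gene. Cells were exposed to test article, and luciferase activity was read by chemiluminescence. Rifampin at 10 µM served as the positive control.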

HeLa = assay: Cytotoxicity against human HeLa cells; assay type: functional, cell-based
[2] = Metabolic stability in human liver microsome assessed as compound remaining after 30 mins; assay type: ADME; details: liver microsomes, read-out: Stability
[3] = Metabolic stability in rat liver microsome assessed as compound remaining after 30 mins; assay type: ADME; details: liver microsomes, read-out: Stability
[4] = Oral bioavailability in rat at 2.0 mg/kg; assay type: ADME, organism-based; details: in vivo
Summary of the method: (§1)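 Rats received each compound both iv (0.39, 0.50 or 0.51 mg/kg, depending on compound) and orally at 2.0 mg/kg. Plasma clearance was taken from the iv arm and oral bioavailability (%F) from the po dose.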

[5] = Metabolic stability in rat hepatocyte assessed as compound remaining after 90 mins; assay type: ADME, cell-based; details: hepatocytes, read-out: Stability
[6] = Metabolic stability in human hepatocyte assessed as compound remaining after 90 mins; assay type: ADME, cell-based; details: hepatocytes, read-out: Stability
[7] = Clearance in rat at 0.51 mg/kg, iv; assay type: ADME, organism-based; set-up: dose 0.51 mg/kg, route intravenous; details: in vivo; summary of the method: as §1
[8] = Fraction unbound in rat plasma; assay type: ADME, cell-free
Summary of the method: (§2)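 Unbound fraction (fu) in plasma was measured with a 4 h ultracentrifugation protocol, with samples analyzed by mass spectrometry.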

[9] = Clearance in rat at 0.50 mg/kg, iv; assay type: ADME, organism-based; set-up: dose 0.5 mg/kg, route intravenous; details: in vivo, 0.5 mg/kg; summary of the method: as §1
[10] = Fraction unbound in human plasma; assay type: ADME, cell-free; summary of the method: as §2
[11] = target: T2, 11-beta-hydroxysteroid dehydrogenase 1 (Homo sapiens, UniProt P28845); assay: Inhibition of human recombinant 11beta-HSD1 expressed HEK293 cells by scintillation proximity assay; assay type: cell-based
T2 sequence (P28845 whole entry): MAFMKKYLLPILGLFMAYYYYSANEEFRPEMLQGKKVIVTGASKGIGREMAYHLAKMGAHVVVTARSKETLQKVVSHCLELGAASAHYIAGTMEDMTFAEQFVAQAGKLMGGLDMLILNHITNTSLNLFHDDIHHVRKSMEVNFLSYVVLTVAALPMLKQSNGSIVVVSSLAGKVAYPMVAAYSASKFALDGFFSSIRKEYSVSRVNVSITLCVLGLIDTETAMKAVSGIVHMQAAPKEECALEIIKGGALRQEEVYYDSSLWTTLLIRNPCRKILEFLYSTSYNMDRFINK

[12] = target: T2, 11-beta-hydroxysteroid dehydrogenase 1; assay: Inhibition of human recombinant 11beta-HSD1 expressed HEK293 cells by scintillation proximity assay in presence of human serum albumin; assay type: cell-based
[13] = target: T2, 11-beta-hydroxysteroid dehydrogenase 1; assay: Inhibition of human recombinant 11beta-HSD1 expressed in baculovirus system by scintillation proximity assay
[14] = Clearance in rat at 0.39 mg/kg, iv; assay type: ADME, organism-based; set-up: dose 0.39 mg/kg, route intravenous; details: in vivo; summary of the method: as §1

SMILES | Activity [1] [%] | IC50 (HeLa) [µM] | remaining at 0.5 h [2] [%] | remaining at 0.5 h [3] [%] | also measured
C[C@@](O)(c1ccc(C(=O)N(C2CC2)[C@H]2CC[C@@H](CCC(N)=O)CC2)cc1)C(F)(F)F | 100 | > 10 | > 90 | 72 | 
C[C@@](O)(c1ccc(C(=O)N(C2CC2)[C@H]2CC[C@H](CC#N)CC2)cc1)C(F)(F)F | 75 |  | > 90 | 73 | 
C[C@@](O)(c1ccc(C(=O)N(C2CC2)[C@H]2CC[C@@H](CC#N)CC2)cc1)C(F)(F)F | 74 |  | 70 | 5 | 
C[C@@](O)(c1ccc(C(=O)N(C2CC2)[C@H]2CC[C@H](CCC(N)=O)CC2)cc1)C(F)(F)F | 5 | > 10 | > 90 | > 90 | bioavailability [4]: 22%; remaining at 1.5 h [5]: < 5%; remaining at 1.5 h [6]: 32%; clearance [7]: 3 L/h/kg
C[C@](O)(c1ccc(C(=O)N(C2CC2)[C@H]2CC[C@H](c3cccnc3)CC2)cc1)C(F)(F)F |  | 2.5 |  |  | 
C[C@](O)(c1ccc(C(=O)N(C2CC2)C2CCN(CC3(C(N)=O)CC3)CC2)cc1)C(F)(F)F | 4 | > 10 | > 90 | 86 | fraction unbound [8]: 0.2; bioavailability [4]: 69%; clearance [9]: 0.89 L/h/kg; remaining at 1.5 h [5]: 69%; remaining at 1.5 h [6]: > 90%; fraction unbound [10]: 0.48
C[C@](O)(c1ccc(C(=O)N(C2CC2)[C@H]2CC[C@H](CC3(C(N)=O)CC3)CC2)cc1)C(F)(F)F | 6.5 | 8 | > 90 | > 90 | fraction unbound [8]: 0.048; remaining at 1.5 h [5]: 73%; remaining at 1.5 h [6]: > 90%; fraction unbound [10]: 0.12
C[C@](O)(c1ccc(C(=O)N(C2CC2)C2CCN(CC3(C#N)CC3)CC2)cc1)C(F)(F)F | 3 | > 10 | 86 | 28 | 
C[C@](O)(c1ccc(C(=O)N(C2CC2)[C@H]2CC[C@@H](CCC#N)CC2)cc1)C(F)(F)F | 56 | > 10 | 64 | < 5 | IC50 [11]: 0.01 µM; IC50 [12]: 0.13 µM; IC50 [13]: 0.0028 µM
C[C@](O)(c1ccc(C(=O)N(C2CC2)[C@H]2CC[C@H](CC3(C#N)CC3)CC2)cc1)C(F)(F)F | 60 | 4 | > 90 | > 90 | 
CC(C)(C[C@H]1CC[C@H](N(C(=O)c2ccc([C@](C)(O)C(F)(F)F)cc2)C2CC2)CC1)C(N)=O | 4 | > 10 | > 90 | > 90 | bioavailability [4]: 32%; remaining at 1.5 h [5]: 10%; clearance [14]: 1.3 L/h/kg; remaining at 1.5 h [6]: 84%
CC(C)(C#N)C[C@H]1CC[C@H](N(C(=O)c2ccc([C@](C)(O)C(F)(F)F)cc2)C2CC2)CC1 | 60 |  | > 90 | 77 | 
C[C@](O)(c1ccc(C(=O)N(C2CC2)[C@H]2CC[C@H](CCC#N)CC2)cc1)C(F)(F)F | 30 | > 10 | > 90 |  | 
C[C@](O)(c1ccc(C(=O)N(C2CCC(CC(N)=O)CC2)C2CC2)cc1)C(F)(F)F (mixture of isomers) | 1 |  |  |  | 
